Results: ChEMBL document CHEMBL3352186, “Modification and biological evaluation of thiazole derivatives as novel inhibitors of metastatic cancer cell migration and invasion” (J Med Chem, 2014)

How the values were obtained:
[1] = test system: MDA-MB-231; test: Cytotoxicity against human MDA-MB-231 cells assessed as survival at 1 uM after 5 days; type: functional; settings: MDA-MB-231, 120 h, read-out: Survival
[2] = test system: MDA-MB-231; test: Antimigratory activity in human MDA-MB-231 cells after 24 hrs using transwell system by light microscopy; type: functional, cell-based; settings: MDA-MB-231, 24 h
Outline: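 Transwell chambers: 2.5×10^4 cells in serum-free, phenol red-free medium in the upper chamber, with DMEM + 5% FBS below as chemoattractant. Compounds at 10^-8, 10^-7, 10^-6 and 10^-5 M, with 0.1% DMSO vehicle, for 24 h. Membranes were scrubbed, formalin-fixed, methanol-permeabilized and stained with 0.1% crystal violet. Migrated cells were counted by light microscopy per 100× field as % of vehicle. IC50 is the concentration giving 50% migration inhibition.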

[3] = test system: MDA-MB-231; test: Antiinvasive activity in human MDA-MB-231 cells at 10 uM after 24 hrs by matrigel assay; type: functional; settings: MDA-MB-231, 24 h
Outline: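 Cells serum-starved 24 h, trypsinized and resuspended in medium with DMSO or compound; 2.5×10^4 cells/well seeded on Matrigel-coated inserts. Bottom well held 10% FBS medium with DMSO or 10 μM compound. After 24 h, non-invaded cells were scrubbed off and invaded cells fixed (4% formaldehyde, 10 min, RT), stained with 0.04% crystal violet and counted at 100× in five random fields. Result is % invasion relative to DMSO.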

| Structure (SMILES) | viability at 1 µM [1] | IC50 [2] | inhibition at 10 µM [3] |
| --- | --- | --- | --- |
| Cc1ccc(-c2cnc(NC(=O)c3ccccc3)s2)cc1 | 55.6% | 308 nM | – |
| O=C(Nc1nc(-c2cccc(Br)c2)cs1)c1ccccc1 | 78% | 10000 nM | – |
| Cn1c(-c2ccccc2Cl)cs/c1=N\C(=O)c1ccccc1 | 72.2% | 268 nM | – |
| COc1ccc(C(=O)Nc2nc(-c3cc(OC)c(OC)c(OC)c3)cs2)cc1OC | 87.3% | > 25000 nM | – |
| COc1cc(C(=O)/N=c2\scc(-c3cc(OC)c(OC)c(OC)c3)n2C)cc(OC)c1OC | 81.5% | 1960 nM | – |
| CCCCn1c(-c2ccc(C)cc2C)cs/c1=N\C(=O)c1ccccc1 | 70.4% | 196 nM | – |
| COc1cc(-c2cs/c(=N\C(=O)c3ccc(Cl)cc3)n2C)cc(OC)c1OC | 77.6% | 758 nM | – |
| CCn1c(-c2ccc(C)cc2C)cs/c1=N\C(=O)c1ccccc1 | 142% | 1950 nM | > 50% |
| C#CCN(C(=O)c1ccccc1)c1nc(-c2ccc(C)cc2C)cs1 | 106% | 321 nM | – |
| COc1ccccc1C(=O)N(C)c1nc(-c2cc(OC)c(OC)c(OC)c2)cs1 | 109% | > 25000 nM | – |
| Cc1ccc(-c2cn(C)/c(=N/C(=O)c3ccccc3)s2)cc1 | 113% | > 25000 nM | – |
| COc1cc(-c2csc(N(C)C(=O)c3ccccc3)n2)cc(OC)c1OC | 96.4% | 10000 nM | – |
| Cc1sc(N(C)C(=O)c2ccccc2)nc1-c1ccc(F)cc1 | 108% | 1620 nM | – |
| Cc1ccc(-c2cnc(N(C)C(=O)c3ccccc3)s2)cc1 | 59.3% | 1090 nM | – |
| CCN(C(=O)c1ccccc1)c1nc(-c2ccccc2)cs1 | 129% | 533 nM | – |
| CN(C(=O)c1ccccc1)c1nc(-c2ccccc2Cl)cs1 | 88.9% | 41.6 nM | – |

| Structure (SMILES) | viability at 1 µM [1] | IC50 [2] | inhibition at 10 µM [3] |
| --- | --- | --- | --- |
| O=C(Nc1nc(-c2ccc(Br)cc2)cs1)c1ccccc1 | 82.2% | 9500 nM | – |
| Cc1sc(NC(=O)c2ccccc2)nc1-c1ccccc1 | 99% | > 25000 nM | – |
| CCCn1c(-c2ccccc2)cs/c1=N\C(=O)c1ccccc1 | 100% | 657 nM | – |
| CN(C(=O)c1ccccc1)c1nc(-c2cccc(Br)c2)cs1 | 104% | 437 nM | – |
| Cc1sc(NC(=O)c2ccccc2)nc1-c1ccc(F)cc1 | 53.7% | 9100 nM | – |
| Cn1c(-c2cccc(Cl)c2)cs/c1=N\C(=O)c1ccccc1 | 35.2% | 367 nM | – |
| COc1cc(C(=O)N(C)c2nc(-c3cc(OC)c(OC)c(OC)c3)cs2)cc(OC)c1OC | 115% | 470 nM | – |
| O=C(Nc1nc(-c2cccc(Cl)c2)cs1)c1ccccc1 | 71.4% | 123 nM | – |
| Cn1c(-c2cc(C(F)(F)F)cc(C(F)(F)F)c2)cs/c1=N\C(=O)c1ccccc1 | 79.8% | 96.1 nM | – |
| Cc1cs/c(=N\C(=O)c2ccccc2)n1C | 103% | 15000 nM | – |
| COc1cc(-c2csc(NC(=O)c3ccc(Cl)cc3)n2)cc(OC)c1OC | 85.6% | > 25000 nM | – |
| COc1cccc(C(=O)/N=c2\scc(-c3cc(OC)c(OC)c(OC)c3)n2C)c1 | 104% | > 50000 nM | – |
| COc1cc(-c2csc(NC(=O)c3ccccc3)n2)cc(OC)c1OC | 95% | > 50000 nM | – |
| COc1ccc(C(=O)N(C)c2nc(-c3cc(OC)c(OC)c(OC)c3)cs2)c(OC)c1 | 119% | 5040 nM | – |
| COc1cccc(C(=O)N(C)c2nc(-c3cc(OC)c(OC)c(OC)c3)cs2)c1 | 88.9% | 646 nM | – |
| COc1cc(C(=O)Nc2nc(-c3cc(OC)c(OC)c(OC)c3)cs2)cc(OC)c1OC | 77.6% | 1030 nM | – |
